Active and inactive are the calls of the source. No cut-off for these calls is given here.
Legend:
Mus musculus [1] = assay: Induction of anterograde amnesia in NMRI albino mouse assessed as reduction in latency to enter dark compartment at 1 mg/kg, ip by passive avoidance test; assay type: functional, organism-based; parameters: dose 1 mg/kg
In short: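 Male NMRI mice (18-22 g), n=8 per group, received midazolam i.p. in distilled water, 5 ml/kg. In the passive avoidance test, mice were placed in the lit compartment on the testing day, 24 h later, and latency to enter the dark compartment was recorded. Data are mean + SEM.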

[2] = Displacement of [3H]-flumazenil from benzodiazepine receptor in Sprague-Dawley rat brain cortical membranes incubated for 35 mins
In short: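 Rat cortex membranes: homogenized in ice-cold 30 mM Tris-HCl pH 7.4, washed by repeated centrifugation at 4°C, 37°C 30 min preincubation, stored -20°C. 100 µg membrane protein in 50 mM Tris-HCl pH 7.4 with 8.6×10^-5 nmol [3H]-flumazenil plus increasing competitor, 0.5 mL, 30°C 35 min; stopped by centrifugation. NSB with 100 µM diazepam; triplicates; IC50 by nonlinear regression.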

Mus musculus [3] = assay: Toxicity in NMRI albino mouse at 150 mg/kg, ip assessed as induction hypnosis measured after 24 hrs post dose; assay type: organism-based; parameters: dose 150 mg/kg, route intraperitoneal; conditions: in vivo
In short: (§1)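 Ten randomly selected male NMRI mice given single i.p. doses of 50 or 150 mg/kg in DMSO:water 1:10 (5 ml/kg), then observed for 24 h for toxic reactions, sedation and hypnosis.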

Mus musculus [4] = assay: Toxicity in NMRI albino mouse at 50 mg/kg, ip assessed as induction sedation measured after 24 hrs post dose; assay type: organism-based; parameters: dose 50 mg/kg, route intraperitoneal; conditions: in vivo; in short: as §1
Mus musculus [5] = assay: Toxicity in NMRI albino mouse at 150 mg/kg, ip assessed as induction sedation measured after 24 hrs post dose; assay type: organism-based; parameters: dose 150 mg/kg, route intraperitoneal; conditions: in vivo; in short: as §1
Mus musculus [6] = assay: Toxicity in NMRI albino mouse at 50 mg/kg, ip assessed as induction hypnosis measured after 24 hrs post dose; assay type: organism-based; parameters: dose 50 mg/kg, route intraperitoneal; conditions: in vivo; in short: as §1
Mus musculus [7] = assay: Anticonvulsant activity in ip dosed NMRI mouse assessed as reduction in MES-induced seizures by measuring occurrence of hind limb tonic extensions dosed 30 mins before MES injection and measured 30 mins post MES challenge; assay type: functional; conditions: Hindlimb
In short: (§2)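 Male NMRI mice (18-22 g) were given drug i.p. at 5 ml/kg in DMSO:water (1:10), 30 min before maximal electroshock (60 Hz, 37.2 mA, 0.25 s). The read-out was occurrence of hind limb tonic extension.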

Mus musculus [8] = assay: Anticonvulsant activity in ip dosed NMRI mouse assessed as reduction in PTZ-induced lethal convulsion dosed 30 mins before PTZ injection and measured 30 mins post PTZ challenge; assay type: functional
In short: (§3)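 Male NMRI mice (18-22 g) were given drug i.p. at 5 ml/kg in DMSO:water (1:10), 30 min before PTZ 100 mg/kg i.p. (in water). Mice were watched for 30 min after PTZ and deaths were counted.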

Mus musculus [9] = assay: Induction of anterograde amnesia in NMRI albino mouse assessed as reduction in latency to enter dark compartment at 0.325 to 2.5 mg/kg, ip by passive avoidance test; assay type: functional, organism-based
In short: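 Male NMRI mice (18-22 g) dosed i.p. in DMSO:water 1:10 (5 ml/kg), 30 min before the test; midazolam 1 mg/kg i.p. in water as reference. On the testing day, 24 h after training, each mouse is placed in the lit compartment and latency to enter the dark compartment is recorded. n=8 per group, mean + SEM.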

Mus musculus [10] = assay: Anticonvulsant activity in ip dosed NMRI mouse assessed as reduction in MES-induced seizures by measuring occurrence of hind limb tonic extensions dosed 30 mins before MES injection and co-treated with 10 mg/kg BZD antagonist flumazenil and measured 30 mins post MES challenge; assay type: functional, organism-based; parameters: dose 10 mg/kg; conditions: Hindlimb; in short: as §2
Mus musculus [11] = assay: Toxicity in NMRI albino mouse at 150 mg/kg, ip assessed as induction of toxic reactions measured after 24 hrs post dose; assay type: organism-based; parameters: dose 150 mg/kg, route intraperitoneal; conditions: in vivo; in short: as §1
Mus musculus [12] = assay: Hypnotic effect in NMRI albino mouse assessed as potentiation of pentobarbital sleeping time by measuring duration of loss of righting reflex at 1.25 to 5 mg/kg, ip co-treated with 10 mg/kg BZD receptor antagonist flumazenil; assay type: functional, organism-based
In short: (§4)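 Male NMRI mice, 18-22 g, 12 weeks old. Test agent and flumazenil (10 mg/kg) in DMSO:water 1:10, 5 ml/kg i.p., 30 min before pentobarbital 65 mg/kg i.p. (in water). Sleep time is the duration of loss of righting reflex. Mice kept on an electric blanket to prevent hypothermia. n=8 per group, mean + SEM.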

Mus musculus [13] = assay: Toxicity in NMRI albino mouse at 50 mg/kg, ip assessed as induction of toxic reactions measured after 24 hrs post dose; assay type: organism-based; parameters: dose 50 mg/kg, route intraperitoneal; conditions: in vivo; in short: as §1
Mus musculus [14] = assay: Hypnotic effect in NMRI albino mouse assessed as potentiation of pentobarbital sleeping time by measuring duration of loss of righting reflex at 0.625 mg/kg, ip dosed 30 mins before pentobarbital challenge; assay type: functional, organism-based; parameters: dose 0.625 mg/kg; in short: as §4
Mus musculus [15] = assay: Anticonvulsant activity in ip dosed NMRI mouse assessed as reduction in PTZ-induced lethal convulsion dosed 30 mins before PTZ injection and co-treated with BZD antagonist flumazenil and measured 30 mins post PTZ challenge; assay type: functional, organism-based; in short: as §3
Mus musculus [16] = assay: Hypnotic effect in NMRI albino mouse assessed as potentiation of pentobarbital sleeping time by measuring duration of loss of righting reflex dosed intraperitoneally 30 mins before pentobarbital challenge; assay type: functional; in short: as §4
Mus musculus [17] = assay: Hypnotic effect in NMRI albino mouse assessed as potentiation of pentobarbital sleeping time by measuring duration of loss of righting reflex at 1 mg/kg, ip dosed 30 mins before pentobarbital challenge; assay type: functional, organism-based; parameters: dose 1 mg/kg
In short: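 Male NMRI mice (18-22 g), n=8 per group, received diazepam i.p. in DMSO:water (1:10), 5 ml/kg. Pentobarbital 65 mg/kg i.p. followed 30 min later. Sleep time was the duration of loss of righting reflex; mice were kept on an electric blanket against hypothermia. Data are mean + SEM.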

Cc1ncc2n1-c1ccc(Cl)cc1C(c1ccccc1F)=NC2
Activity (Mus musculus [1]): Active

Nc1nnc(-c2ccccc2)n1Cc1ccccc1
IC50 [2]: 0.87 nM | Ki [2]: 0.53 nM

Nc1nnc(-c2ccccc2)n1Cc1ccc(F)cc1
IC50 [2]: 4.45 nM | Ki [2]: 2.73 nM

Cc1cc(=O)n2nc(-c3ccccc3)n(Cc3ccccc3)c2n1
IC50 [2]: 2.39 nM | Ki [2]: 1.46 nM

Cc1cc(=O)n2nc(-c3ccccc3)n(Cc3ccccc3Cl)c2n1
Activity (Mus musculus [3]): Toxic | Activity (Mus musculus [4]): Toxic | Activity (Mus musculus [5]): Toxic | Activity (Mus musculus [6]): Toxic | ED50 (Mus musculus [7]): 15 mg/kg | ED50 (Mus musculus [8]): 56.6 mg/kg | Activity (Mus musculus [9]): Active | Activity (Mus musculus [10]): inactive | Activity (Mus musculus [11]): Non-toxic | Activity (Mus musculus [12]): inactive | IC50 [2]: 0.68 nM | Ki [2]: 0.42 nM | Activity (Mus musculus [13]): Non-toxic | Activity (Mus musculus [14]): inactive | Activity (Mus musculus [15]): inactive | Activity (Mus musculus [16]): Dose-dependent effect | ED50 (Mus musculus [16]; ip): 5 mg/kg

CN1C(=O)CN=C(c2ccccc2)c2cc(Cl)ccc21 [DIAZEPAM]
Activity (Mus musculus [17]): Active | ED50 (Mus musculus [7]): 0.74 mg/kg | ED50 (Mus musculus [8]): 0.75 mg/kg | Activity (Mus musculus [10]): inactive | IC50 [2]: 2.5 nM | Ki [2]: 1.53 nM | Activity (Mus musculus [15]): inactive

Cc1cc(=O)n2nc(-c3ccccc3)n(Cc3ccc(F)cc3)c2n1
IC50 [2]: 1.59 nM | Ki [2]: 0.97 nM

Nc1nnc(-c2ccccc2)n1Cc1ccccc1Cl
IC50 [2]: 2.24 nM | Ki [2]: 1.37 nM
